Results reported in PMC4348351 (Pest management science, 2014).

What was measured:
[1] = test system: An. gambiae; experiment: Topical toxicity bioassay, An. gambiae; type: in vivo, Anopheles gambiae; conditions: adult females, 24 hour mortality
How it was run: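 Anopheline adults, chilled on ice for 1 min, received 200 nL of test compound in 95% ethanol on the abdomen via handheld microapplicator. Five doses × ten insects, three repeats, plus an ethanol-only control. Sugar water was freely available under netting.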

[2] = test system: Diaphorina citri AChE (DcAChE); experiment: AChE inhibition, Ellman assay, DcAChE; type: biochemical; conditions: SR = IC50 of agricultural insect AChE/IC50 of An.gAChE
[3] = test system: Anopheles quadrimaculatus AChE (An.qAChE); experiment: AChE inhibition, Ellman assay, An.qAChE; type: biochemical; conditions: SR = IC50 of mosquito AChE/IC50 of An. gambiae
[4] = target: Aedes aegypti AChE (Ae.aAChE) (Aedes aegypti, UniProt Q6A2E2); experiment: AChE inhibition, Ellman assay, Ae.aAChE; type: biochemical; conditions: SR = IC50 of mosquito AChE/IC50 of An. gambiae
[5] = test system: Cu. quinquefasciatus; experiment: Topical toxicity bioassay, Cu. quinquefasciatus; type: in vivo, Culex quinquefasciatus; conditions: adult females, 24 hour mortality
How it was run: (§1)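 Adult mosquitoes were chilled on ice for 3 min, then 200 nL of test compound in 95% ethanol was applied to the abdomen by handheld microapplicator. Five doses, ten insects each, repeated three times, with an ethanol-only negative control. Insects were held under netting with free access to sugar water.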

[6] = test system: Aedes albopictus AChE (Ae.bAChE); experiment: AChE inhibition, Ellman assay, Ae.bAChE; type: biochemical; conditions: SR = IC50 of mosquito AChE/IC50 of An. gambiae
[7] = test system: Musca domestica AChE (MdAChE); type: biochemical; conditions: for SR MdAChE: SR = IC50 of agricultural insect AChE/IC50 of An.gAChE
[8] = test system: O. nubilalis; experiment: Topical toxicity bioassay, O. nubilalis; type: in vivo, Ostrinia nubilalis; conditions: for SR (toxicity): Selectivity Ratio = O. nubilalis LD50/An. gambiae LD50; for LD50 (95% CI) O. nubilalis: topical, L2 larvae, 24 hour mortality
How it was run: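 Lepidopteran larvae were ice-chilled for 3 min before 1 μL of test compound in 95% ethanol was applied to the abdomen with a handheld microapplicator. Five doses, ten larvae per dose, done three times, with an ethanol-only negative control. Food substrate was provided in netted containers.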

[9] = test system: Anopheles albimanus AChE (An.aAChE); experiment: AChE inhibition, Ellman assay, An.aAChE; type: biochemical; conditions: SR = IC50 of mosquito AChE/IC50 of An. gambiae
[10] = test system: Culex quinquefasciatus AChE (CqAChE); experiment: AChE inhibition, Ellman assay, CqAChE; type: biochemical; conditions: SR = IC50 of mosquito AChE/IC50 of An. gambiae
[11] = test system: Ae. aegypti; experiment: Topical toxicity bioassay, Ae. aegypti; type: in vivo, Aedes aegypti; conditions: adult females, 24 hour mortality
How it was run: as §1

[12] = test system: Apis mellifera AChE (Ap.mAChE); experiment: AChE inhibition, Ellman assay, Ap.mAChE; type: biochemical; conditions: for SR Ap.mAChE: SR = IC50 of agricultural insect AChE/IC50 of An.gAChE
[13] = test system: Ostrinia nubilalis AChE (OnAChE); experiment: AChE inhibition, Ellman assay, OnAChE; type: biochemical; conditions: for SR OnAChE: SR = IC50 of agricultural insect AChE/IC50 of An.gAChE
[14] = test system: Plutella xylostella AChE (PxAChE); experiment: AChE inhibition, Ellman assay, PxAChE; type: biochemical; conditions: for SR PxAChE: SR = IC50 of agricultural insect AChE/IC50 of An.gAChE
[15] = target: Drosophila melanogaster AChE (DmAChE) (Drosophila melanogaster, UniProt P07140); experiment: AChE inhibition, Ellman assay, DmAChE; type: biochemical; conditions: for SR DmAChE: SR = IC50 of agricultural insect AChE/IC50 of An.gAChE
[16] = test system: mosquito acetylcholinesterases; experiment: AChE inhibition, statements across mosquito species; type: biochemical

SMILES | LD50 (95% CI) An. gambiae [1] | SR DcAChE [2] | SR An.qAChE [3] | SR Ae.aAChE [4] | LD50 (95% CI) Cu. quinquefasciatus [5] | SR Ae.bAChE [6] | SR MdAChE [7] | SR (toxicity) [8] | LD50 (95% CI) O. nubilalis [8] | SR An.aAChE [9] | SR CqAChE [10] | LD50 (95% CI) Ae. aegypti [11] | SR Ap.mAChE [12] | SR OnAChE [13] | SR PxAChE [14] | SR DmAChE [15] | further results
CNC(=O)Oc1cccc2c1OC(C)(C)O2 [Bendiocarb, bendiocarb] | 2 (1–4) aA ng/mg | 0.5 | 0.8 | 0.7 | 2 (1–4) aB ng/mg | 0.8 | 0.3 | 2 | 4 (2–6) aB ng/mg | 1.0 | 1.2 | 1 (0.5–3) aA ng/mg | 0.3 | 2 | 1.3 | 0.2 | fold more potent than propoxur, MdAChE ([7]; IC50 ratio versus propoxur): 2.6 fold; fold more toxic than 1, O. nubilalis ([8]; LD50 ratio versus 1): 24 fold; LD50 (95% CI) O. nubilalis ([8]; listed as bendiocarb): 4 ng/mg; fold difference in IC50 versus propoxur, Ap.mAChE ([12]; IC50 ratio versus propoxur): 19 fold; fold more potent than 1, OnAChE ([13]; IC50 ratio versus 1): 8 fold; fold more potent than 5, OnAChE ([13]; IC50 ratio versus 5): 243 fold; fold more potent than 1, PxAChE ([14]; IC50 ratio versus 1): 3 fold; fold more potent than 5, PxAChE ([14]; IC50 ratio, 100 μM value used for 5): 461 fold; SR PxAChE ([14]; listed as bendiocarb): ≤ 7; fold more potent than propoxur, DmAChE ([15]; IC50 ratio versus propoxur): 3.9 fold
CNC(=O)Oc1cccc2c1OC(C)(C)C2 [Carbofuran, carbofuran] |  |  | 0.9 | 0.9 |  | 1.0 |  |  |  | 1.2 | 2.3 |  |  |  |  |  | fold more active than bendiocarb, within each mosquito species ([16]; IC50 ratio versus bendiocarb): about 3 fold; fold more potent than propoxur, within each mosquito species ([16]; IC50 ratio versus propoxur): approximately 10 fold
CNC(=O)Oc1ccccc1OC(C)C [Propoxur] | 3 (2–4) aA ng/mg | 2 | 1.0 | 0.8 | 8 (5–11) bA ng/mg | 0.8 | 0.3 | 14 | 42 (34–49) cA ng/mg | 1.1 | 1.1 | 3 (1–4) aA ng/mg | 2 | 15 | 7.5 | 0.2 | SR PxAChE ([14]; listed as propoxur): 7
